Measured values reported in ChEMBL document CHEMBL1159061, “Synthesis and biological properties of iron chelators based on a bis-2-(2-hydroxy-phenyl)-thiazole-4-carboxamide or -thiocarboxamide (BHPTC) scaffold” (Bioorg Med Chem, 2010).
Activity calls are given as the source filed them. The calls are words filed in the database; no cut-off is given here.

Legend:
[1] = Induction of iron chelating activity by calcein fluorescence assay; format: physicochemical
Method in brief: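 Cell-free calcein assay in 20 mM HEPES, 150 mM NaCl, pH 7.3, at 20 °C with orbital stirring. Calcein was quenched with iron(III) for 6 h to maximal quenching. Fluorescence recovery (ex 485/em 520 nm) was followed for 1 h at various chelator concentrations, and the initial dequenching rate was derived from the kinetics. Three independent experiments.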

[2] = Antiproliferative activity against human HepaRG cells after 72 hrs by MTT assay; format: functional, cell-based
Method in brief: (§1)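 Proliferating HepaRG cells at day 4 (seeded at 2.5×10⁴/cm² in William's E, 10% FCS, insulin, glutamine, hydrocortisone) were exposed for 72 h to a concentration series, with or without added iron(III) as each line states. Viability was read by MTT (0.5 mg/L as printed) for 3 h in serum-free medium, DMSO-solubilized formazan at 535 nm, expressed as % of control SDH activity.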

[3] = Antiproliferative activity against human HepaRG cells after 72 hrs by MTT assay in presence of iron(3); format: functional, cell-based; method in brief: as §1
KB [4] = assay: Antiproliferative activity against human KB cells at 10 uM after 72 hrs by MTS assay; format: functional
Method in brief: (§2)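 Cells grown under 5% CO2: KB and HepG2 in DMEM with 10% FCS, penicillin, streptomycin and fungizone; HCT116, HT29, HCT15, MCF7, MCF7R, SK-OV3, PC-3, A549, HL60, K562 and SF268 in RPMI. Cells were plated in 96-well plates and dosed 24 h later from DMSO stocks (controls 1% DMSO final). After 72 h, MTS was added for 3 h at 37 °C and absorbance read at 490 nm. Inhibition = (1 − OD treated/OD control)×100, in triplicate.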

KB [5] = assay: Antiproliferative activity against human KB cells at 1 uM after 72 hrs by MTS assay; format: functional; method in brief: as §2
HCT-116 [6] = assay: Antiproliferative activity against human HCT116 cells at 10 uM after 72 hrs by MTS assay; format: functional; conditions: HCT-116, 72 h; method in brief: as §2
HCT-116 [7] = assay: Antiproliferative activity against human HCT116 cells at 1 uM after 72 hrs by MTS assay; format: functional; conditions: HCT-116, 72 h; method in brief: as §2
HT-29 [8] = assay: Antiproliferative activity against human HT-29 cells at 10 uM after 72 hrs by MTS assay; format: functional; conditions: HT-29, 72 h; method in brief: as §2
HT-29 [9] = assay: Antiproliferative activity against human HT-29 cells at 1 uM after 72 hrs by MTS assay; format: functional; conditions: HT-29, 72 h; method in brief: as §2
HCT-15 [10] = assay: Antiproliferative activity against human HCT15 cells at 10 uM after 72 hrs by MTS assay; format: functional; conditions: HCT-15, 72 h; method in brief: as §2
HCT-15 [11] = assay: Antiproliferative activity against human HCT15 cells at 1 uM after 72 hrs by MTS assay; format: functional; conditions: HCT-15, 72 h; method in brief: as §2
MCF7 [12] = assay: Antiproliferative activity against human MCF7 cells at 10 uM after 72 hrs by MTS assay; format: functional; conditions: MCF7, 72 h; method in brief: as §2
MCF7 [13] = assay: Antiproliferative activity against human MCF7 cells at 1 uM after 72 hrs by MTS assay; format: functional; conditions: MCF7, 72 h; method in brief: as §2
MCF7 [14] = assay: Antiproliferative activity against doxorubicin-resistant human MCF7 cells at 10 uM after 72 hrs by MTS assay; format: functional; conditions: MCF7, 72 h; method in brief: as §2
MCF7 [15] = assay: Antiproliferative activity against doxorubicin-resistant human MCF7 cells at 1 uM after 72 hrs by MTS assay; format: functional; conditions: MCF7, 72 h; method in brief: as §2
A549 [16] = assay: Antiproliferative activity against human A549 cells at 10 uM after 72 hrs by MTS assay; format: functional; conditions: A549, 72 h; method in brief: as §2
A549 [17] = assay: Antiproliferative activity against human A549 cells at 1 uM after 72 hrs by MTS assay; format: functional; conditions: A549, 72 h; method in brief: as §2
PC-3 [18] = assay: Antiproliferative activity against human PC3 cells at 10 uM after 72 hrs by MTS assay; format: functional; conditions: PC-3, 72 h; method in brief: as §2
PC-3 [19] = assay: Antiproliferative activity against human PC3 cells at 1 uM after 72 hrs by MTS assay; format: functional; conditions: PC-3, 72 h; method in brief: as §2
SF-268 [20] = assay: Antiproliferative activity against human SF268 cells at 10 uM after 72 hrs by MTS assay; format: functional; conditions: SF-268, 72 h; method in brief: as §2
SF-268 [21] = assay: Antiproliferative activity against human SF268 cells at 1 uM after 72 hrs by MTS assay; format: functional; conditions: SF-268, 72 h; method in brief: as §2
SK-OV-3 [22] = assay: Antiproliferative activity against human SKOV3 cells at 10 uM after 72 hrs by MTS assay; format: functional; conditions: SK-OV-3, 72 h; method in brief: as §2
SK-OV-3 [23] = assay: Antiproliferative activity against human SKOV3 cells at 1 uM after 72 hrs by MTS assay; format: functional; conditions: SK-OV-3, 72 h; method in brief: as §2
HL-60 [24] = assay: Antiproliferative activity against human HL60 cells at 10 uM after 72 hrs by MTS assay; format: functional; conditions: HL-60, 72 h; method in brief: as §2
HL-60 [25] = assay: Antiproliferative activity against human HL60 cells at 1 uM after 72 hrs by MTS assay; format: functional; conditions: HL-60, 72 h; method in brief: as §2
K562 [26] = assay: Antiproliferative activity against human K562 cells at 10 uM after 72 hrs by MTS assay; format: functional; conditions: K562, 72 h; method in brief: as §2
K562 [27] = assay: Antiproliferative activity against human K562 cells at 1 uM after 72 hrs by MTS assay; format: functional; conditions: K562, 72 h; method in brief: as §2
HepG2 [28] = assay: Antiproliferative activity against human HepG2 cells at 10 uM after 72 hrs by MTS assay; format: functional; conditions: HepG2, 72 h; method in brief: as §2
HepG2 [29] = assay: Antiproliferative activity against human HepG2 cells at 1 uM after 72 hrs by MTS assay; format: functional; conditions: HepG2, 72 h; method in brief: as §2
Hepatocyte = assay: Cytoprotective activity in human hepatocytes assessed as inhibition of FeNTA-induced increase in extracellular LDH activity relative to control; format: functional; set-up: scale not given: the % may be the effect or the level left
HepaRG = assay: Cytotoxicity against human HepaRG cells assessed as increase in extracellular LDH release at >100 uM after 72 hrs in presence of iron(3); format: functional, cell-based

Structure (SMILES) | IC50 [2] [µM] | inhibition at 10 µM (KB [4]) [%] | inhibition at 1 µM (KB [5]) [%] | inhibition at 10 µM (HCT-116 [6]) [%] | inhibition at 1 µM (HCT-116 [7]) [%] | inhibition at 10 µM (HT-29 [8]) [%] | inhibition at 1 µM (HT-29 [9]) [%] | inhibition at 10 µM (HCT-15 [10]) [%] | inhibition at 1 µM (HCT-15 [11]) [%] | inhibition at 10 µM (MCF7 [12]) [%] | inhibition at 1 µM (MCF7 [13]) [%] | inhibition at 10 µM (MCF7 [14]) [%] | inhibition at 1 µM (MCF7 [15]) [%] | inhibition at 10 µM (A549 [16]) [%] | inhibition at 1 µM (A549 [17]) [%] | inhibition at 10 µM (PC-3 [18]) [%] | inhibition at 1 µM (PC-3 [19]) [%] | inhibition at 10 µM (SF-268 [20]) [%] | inhibition at 1 µM (SF-268 [21]) [%] | inhibition at 10 µM (SK-OV-3 [22]) [%] | also measured
CC(=O)N(O)CCCCCNC(=O)CCC(=O)N(O)CCCCCNC(=O)CCC(=O)N(O)CCCCCN [DEFEROXAMINE] | 50 | 16 | 0 | 20 | 0 | 42 | 0 | 46 | 0 | 0 | 0 | 9 | 0 | 50 | 2 | 44 | 1 | 33 | 0 | 52 | IC50 [1]: 4.4 µM; IC50 [3]: 70 µM; inhibition at 1 µM (SK-OV-3 [23]): 5%; inhibition at 10 µM (HL-60 [24]): 0%; inhibition at 1 µM (HL-60 [25]): 0%; inhibition at 10 µM (K562 [26]): 0%; inhibition at 1 µM (K562 [27]): 0%; inhibition at 10 µM (HepG2 [28]): 0%; inhibition at 1 µM (HepG2 [29]): 0%; Activity (Hepatocyte): 162%
O=C(O)c1ccc(O)c(-c2nc(C(=O)NCCOCCOCCNC(=O)c3csc(-c4cc(C(=O)O)ccc4O)n3)cs2)c1 | 120 | 2 | 0 | 0 | 0 | 1 | 0 | 0 | 0 | 0 | 0 | 2 | 0 | 0 | 1 | 8 | 0 | 0 | 0 | 7 | Activity (HepaRG): Active; inhibition at 1 µM (SK-OV-3 [23]): 4%; inhibition at 10 µM (HL-60 [24]): 0%; inhibition at 1 µM (HL-60 [25]): 0%; inhibition at 10 µM (K562 [26]): 9%; inhibition at 1 µM (K562 [27]): 0%; inhibition at 10 µM (HepG2 [28]): 0%; inhibition at 1 µM (HepG2 [29]): 0%; Activity (Hepatocyte): 179%
COC(=O)c1ccc(O)c(-c2nc(C(=O)NCCOCCOCCNC(=O)c3csc(-c4cc(C(=O)OC)ccc4O)n3)cs2)c1 | 64 | 28 | 0 | 13 | 0 | 4 | 0 | 14 | 11 | 4 | 0 | 19 | 0 | 11 | 0 | 37 | 8 | 19 | 0 | 22 | IC50 [1]: 1 µM; IC50 [3]: 78 µM; Activity (HepaRG): Active; inhibition at 1 µM (SK-OV-3 [23]): 10%; inhibition at 10 µM (HL-60 [24]): 0%; inhibition at 1 µM (HL-60 [25]): 0%; inhibition at 10 µM (K562 [26]): 10%; inhibition at 1 µM (K562 [27]): 2%; inhibition at 10 µM (HepG2 [28]): 26%; inhibition at 1 µM (HepG2 [29]): 0%; Activity (Hepatocyte): 148%
O=C(O)c1ccc(O)c(-c2nc(C(=S)NCCOCCOCCNC(=S)c3csc(-c4cc(C(=O)O)ccc4O)n3)cs2)c1 | 114 | 0 | 0 | 0 | 0 | 0 | 0 | 8 | 0 | 0 | 0 | 1 | 0 | 7 | 0 | 0 | 0 | 5 | 0 | 2 | IC50 [1]: 0.07 µM; Activity (HepaRG): Active; inhibition at 1 µM (SK-OV-3 [23]): 3%; inhibition at 10 µM (HL-60 [24]): 0%; inhibition at 1 µM (HL-60 [25]): 0%; inhibition at 10 µM (K562 [26]): 2%; inhibition at 1 µM (K562 [27]): 0%; inhibition at 10 µM (HepG2 [28]): 0%; inhibition at 1 µM (HepG2 [29]): 0%
COC(=O)c1ccc(O)c(-c2nc(C(=S)NCCOCCOCCNC(=S)c3csc(-c4cc(C(=O)OC)ccc4O)n3)cs2)c1 | 42 | 58 | 5 | 69 | 6 | 3 | 0 | 42 | 1 | 10 | 0 | 64 | 0 | 98 | 8 | 54 | 10 | 62 | 0 | 45 | IC50 [1]: 0.5 µM; IC50 [3]: 50 µM; inhibition at 1 µM (SK-OV-3 [23]): 10%; inhibition at 10 µM (HL-60 [24]): 52%; inhibition at 1 µM (HL-60 [25]): 0%; inhibition at 10 µM (K562 [26]): 53%; inhibition at 1 µM (K562 [27]): 1%; inhibition at 10 µM (HepG2 [28]): 43%; inhibition at 1 µM (HepG2 [29]): 0%
